Source: PubChem BioAssay (several laboratories)
RORA act: RORA (human) activation; P35398; CHO-K1 Gal4-RORA LBD luciferase reporter, luminescence; percent increase over mock-subtracted basal signal; activation, % at 10 µM; 65,000 tested, 1.5% active; AID 560;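 active means activation above the mean of all tested compounds plus 3 SD, cut at about 49% in these data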
ERa coact inh: blocks coactivator binding to human estrogen receptor alpha; P03372; TR-FRET ER-alpha LBD / SRC-1 peptide, estradiol-bound; inhibition, % at 25.6 µM; 86,000 tested, 1.7% active; AID 629; in the data active means inhibition above about 50%
SF-1 act: activates the human nuclear receptor SF-1; Q13285; CHO-K1 Gal4-SF-1 LBD luciferase reporter; % increase over DMSO SF-1-specific signal; activation, % at 10 µM; 65,000 tested, 1.9% active;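 active means activation above the mean activation of all tested compounds plus 3 SD, cut at about 50% in these data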
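Test system: CHO-K1 cells co-transfected with Gal4 DBD–human SF-1 LBD, 5xGal4 luciferase reporter. Quantity: 4,000 cells per well. Compound: 10 µM only. Incubation: compound added 1 h post-seeding, 20 h exposure at 37 °C, 5% CO2. Detection: SteadyLite luciferase luminescence. Replication: one test per compound.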
ERb SRC1 inh: blocks coactivator binding to human estrogen receptor beta; Q92731; TR-FRET ER-beta LBD / SRC1-Cy5 peptide binding; receptor agonist-loaded with 1 µM estradiol; inhibition, % at 25.6 µM; 86,000 tested, 1.3% active; AID 633;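 active means compounds whose percent inhibition of the receptor-coactivator binding signal exceeds about 50% in the single-dose screen, limit read from the data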
Pyk2 oligo antag: antagonists of human Pyk2 oligomerization. AID 1347419. z-score (the deposit names both 25 µM and 10 µM). 99,000 tested, 0.83% active. Q293 cells, Pyk2 FERM NanoBiT luminescence; hits give low values;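 active means Z-score of -3 or lower, scaled per plate to the spread of control and sample wells; inactive means z-score above -3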;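 further: negative z-score means lost luminescence so less FERM oligomerization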
Target sequence (Q14289 whole entry, looked up): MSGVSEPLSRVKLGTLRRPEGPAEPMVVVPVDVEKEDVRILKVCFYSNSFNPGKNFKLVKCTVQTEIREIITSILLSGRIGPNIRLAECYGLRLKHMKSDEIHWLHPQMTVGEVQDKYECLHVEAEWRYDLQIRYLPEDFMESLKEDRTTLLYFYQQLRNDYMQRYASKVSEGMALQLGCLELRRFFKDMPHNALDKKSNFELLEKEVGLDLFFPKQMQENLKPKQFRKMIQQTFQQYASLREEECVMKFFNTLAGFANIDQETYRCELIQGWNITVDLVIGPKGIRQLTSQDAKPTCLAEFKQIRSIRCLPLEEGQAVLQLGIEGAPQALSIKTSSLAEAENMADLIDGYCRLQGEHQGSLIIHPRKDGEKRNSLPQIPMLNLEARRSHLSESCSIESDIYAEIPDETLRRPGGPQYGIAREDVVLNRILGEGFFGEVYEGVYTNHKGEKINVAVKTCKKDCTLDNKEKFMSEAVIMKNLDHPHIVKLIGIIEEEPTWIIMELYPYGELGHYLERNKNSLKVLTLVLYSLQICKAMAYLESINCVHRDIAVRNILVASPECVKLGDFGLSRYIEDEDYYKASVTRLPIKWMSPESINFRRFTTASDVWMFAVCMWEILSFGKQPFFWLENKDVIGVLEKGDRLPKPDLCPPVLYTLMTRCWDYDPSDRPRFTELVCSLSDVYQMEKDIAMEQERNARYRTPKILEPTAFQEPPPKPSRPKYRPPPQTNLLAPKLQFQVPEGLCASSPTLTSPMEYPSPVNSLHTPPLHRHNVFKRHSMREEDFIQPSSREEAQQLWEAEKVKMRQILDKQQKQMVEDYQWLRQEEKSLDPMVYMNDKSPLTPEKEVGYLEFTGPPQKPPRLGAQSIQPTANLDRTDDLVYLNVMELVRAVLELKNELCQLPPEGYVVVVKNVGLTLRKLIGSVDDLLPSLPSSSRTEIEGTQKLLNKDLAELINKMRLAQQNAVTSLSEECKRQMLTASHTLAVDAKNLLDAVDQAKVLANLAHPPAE
ERa SRC1 pot: ER-alpha (human) coactivator binding potentiation; TR-FRET ERalpha-LBD/SRC-Cy5 coactivator binding, 2 h; 100 = basal binding, no effect; coactivator binding (% of control), % at 25.6 µM; 86,000 tested, 1.3% active; in the data active means activity above about 200%;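 further: binding measured in presence of low estradiol as agonist stimulus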
Each line names hits and unclear results; the compound was inactive in the other large screens; [ ] = dose if it differs, or a comment. Hits are enriched below; roughly 4.8% of the tested compounds scored in any of these assays.

O=C(O)c1cc(S(=O)(=O)NCC2CCCO2)ccc1Cl (configuration not stated)	none
O=C(CSCc1ccccc1)NNC(=S)Nc1cccc(Cl)c1Cl	none (no result: RORA act, ERa coact inh, SF-1 act, ERb SRC1 inh, ERa SRC1 pot)
Cc1cc(=O)n2nc(N3CCCC3C(=O)NCCCN3CCCCC3)sc2n1 (configuration not stated)	none
COc1ccc(Nc2nccc3c2nnn3C)cc1	RORA act 53
CC1CCCN(c2ncnc3c2cnn3-c2ccccc2)C1 (configuration not stated)	none (no result: ERa coact inh, ERb SRC1 inh, Pyk2 oligo antag, ERa SRC1 pot)
Cc1cc(C(=O)CSc2nnc(-c3ccccc3)n2-c2ccccc2)c(C)n1-c1ncn[nH]1	Pyk2 oligo antag -3.16
CCOc1ccc2nc(-c3ccccc3)[nH]c2c1	RORA act 67
Cc1cc(C)n(C(=O)CSc2nnc(SCC(=O)n3nc(C)cc3C)s2)n1	none
O=C1CC(c2cccs2)Sc2nc3ccccc3n21 (configuration not stated)	SF-1 act 79.8
O=C(CSc1nnc(-c2cccs2)n1-c1ccccc1)N1CCc2ccccc21	ERa SRC1 pot 924.6[fluorescence artefact?] (no result: Pyk2 oligo antag)
O=S(=O)(c1ccccc1F)N(Cc1ccco1)Cc1nnc(-c2ccccc2Br)o1	none
COc1ccc(N2CSC3=C(C#N)C(c4cccs4)CC(=O)N3C2)cc1 (configuration not stated)	ERa coact inh 54[fluorescence artefact?]
C=CCn1c(C)cc(C(=O)CSc2nnc(NCc3ccccc3)s2)c1C	SF-1 act 59
COC(=O)CCC(=O)Nc1nnc(C(F)(F)F)s1	none (no result: RORA act, SF-1 act)
CCCc1c(C)c2cccc(C)c2[nH]c1=O	none
C=CCn1c(COc2ccccc2F)nnc1SCC(=O)NC(=O)NCc1ccco1	ERa coact inh 67[fluorescence artefact?], ERb SRC1 inh 54
COc1ccccc1N(CC(=O)Nc1ccc2c(c1)OCO2)S(=O)(=O)c1ccccc1	none
COc1ccc(-c2nc(C#N)c(N3CCC(C(N)=O)CC3)o2)cc1	none (no result: RORA act, SF-1 act)
O=C(NNS(=O)(=O)c1ccc2ccccc2c1)c1cccnc1	none (no result: RORA act, ERa coact inh, SF-1 act, ERb SRC1 inh, ERa SRC1 pot)
CSc1nc(C)cc(SCCO)n1	none
N#CC1(c2ccccc2)CCCN1C(=O)c1ccc(Br)o1 (configuration not stated)	none
c1ccc(Cn2c(SCc3nc4ccccc4s3)nnc2-c2ccco2)cc1	none (no result: ERa coact inh, ERb SRC1 inh, ERa SRC1 pot)
CCCCCOc1ccc(NS(C)(=O)=O)cc1	RORA act 64
O=C(Nc1nnc(Cc2ccccc2)s1)c1cccs1	SF-1 act 81
CCCOc1ccc(NC(=O)CC2C(=O)N(C)C(=S)N2Cc2cccs2)cc1 (configuration not stated)	none (no result: RORA act, ERa coact inh, SF-1 act, ERb SRC1 inh, ERa SRC1 pot)
N#CC1=C(N)OC2=C(C(=O)CCC2)C1CCc1ccccc1 (configuration not stated)	ERa coact inh 100[fluorescence artefact?]
CC(=O)C(N=Nc1ccccc1)(Sc1nnc(-c2ccccc2)n1-c1ccccc1)C(C)=O	Pyk2 oligo antag -3.06 (no result: RORA act, ERa coact inh, SF-1 act, ERb SRC1 inh, ERa SRC1 pot)
CCOC(=O)c1ccc(Nc2nc(-c3cccnc3)nc3ccccc23)cc1	Pyk2 oligo antag -3.5 (no result: RORA act, ERa coact inh, SF-1 act, ERb SRC1 inh, ERa SRC1 pot)
CN(CC(O)COc1ccc(S(=O)(=O)N2CCOCC2)cc1)C1CCCCC1 (configuration not stated)	ERb SRC1 inh 78 (no result: RORA act, SF-1 act)
COC(=O)COc1ccc(S(=O)(=O)Nc2ccc3c(c2)OCO3)cc1	ERa coact inh 67
CC(C)Sc1nc2sc3c(c2c2nnc(SCC(=O)NCc4ccco4)n12)CCCC3	none
COCCn1c(C)cc(C(=O)COC(=O)c2ccc3ncsc3c2)c1C	SF-1 act 52
COCCN(CCOC)Cc1c(C)[nH]c2c(C)c(C)ccc2c1=O	none
Cc1ccc2c(CC(=O)NCc3ccco3)coc2c1C	RORA act 52
O=C(Nc1nnc(Cc2ccc(Cl)cc2)s1)c1cccs1	none (no result: RORA act, ERa coact inh, SF-1 act, ERb SRC1 inh, ERa SRC1 pot)
O=c1c([N+](=O)[O-])c(N2CCCCC2)c2ccccc2n1-c1ccccc1	none (no result: RORA act, SF-1 act)
COc1cccc(/C=C2\N=C(SC)SC2=O)c1OC	none
COc1ccc(CCC(=O)Nc2ccc(-c3noc(-c4ccc(OC)c(OC)c4)n3)cc2)cc1	SF-1 act 75
O=C(COc1ccccc1)n1nc(-c2ccc(Cl)cc2)nc1NCc1ccco1	RORA act 60
CCCCCCCC(=O)N/N=C(\C)c1cccnc1	none (no result: RORA act, SF-1 act)
CCOc1ccc(C(=O)NN2C(=O)C3C4C=CC(O4)C3C2=O)cc1 (configuration not stated)	none (no result: RORA act, ERa coact inh, SF-1 act, ERb SRC1 inh, ERa SRC1 pot)
Nc1ncnc2oc(-c3ccco3)c(-c3ccco3)c12	ERa coact inh 94[fluorescence artefact?], ERb SRC1 inh 88[fluorescence artefact?]
O=C(NCc1ccco1)c1ccc(Cn2c(=O)c3ccccc3n(Cc3cccc(Cl)c3)c2=O)cc1	ERa coact inh 67[fluorescence artefact?] (no result: RORA act, SF-1 act)
Cn1nnc2c(NCc3ccco3)nccc21	none
O=C(Nc1ccccc1-c1nc2ccccc2o1)c1ccc2c(c1)OCCO2	ERa SRC1 pot 217[fluorescence artefact?] (no result: Pyk2 oligo antag)
COc1ccc(N2CSC3=C(C#N)C(c4ccc(OC)c(OC)c4)CC(=O)N3C2)c(OC)c1 (configuration not stated)	none (no result: Pyk2 oligo antag)
CN(CC(=O)N1CCc2ccccc21)S(=O)(=O)c1cccs1	RORA act 52, SF-1 act 55
O=C(Nc1ccc2c(c1)OCCO2)c1ccccc1F	none
Cc1nc(N/C(N)=N/S(=O)(=O)c2ccc([N+](=O)[O-])cc2)nc2ccccc12	none (no result: RORA act, ERa coact inh, SF-1 act, ERb SRC1 inh, ERa SRC1 pot)
OCCN(CCO)Cc1csc2ccccc12	none (no result: RORA act, ERa coact inh, SF-1 act, ERb SRC1 inh, ERa SRC1 pot)
CN(C(=O)c1cnc(N2CCN(c3ncccn3)CC2)c2ccccc12)c1ccc(Cl)cc1	none
CN1CCN(S(=O)(=O)c2ccc3c(c2)OCCO3)CC1	none (no result: RORA act, SF-1 act)
Cc1cccc(-n2ncc3c(N4CCC5(CC4)OCCO5)ncnc32)c1	RORA act 49, SF-1 act 98 (no result: Pyk2 oligo antag)
COc1cc(C(=O)Nc2cc(C)ccn2)cc(OC)c1OC	none
CNC(=O)NC(=O)CSc1nc2ccccc2n1CCOC	none (no result: RORA act, SF-1 act)
COc1ccc(C(=O)Cn2nnc(-c3cccs3)n2)cc1	ERb SRC1 inh 78[fluorescence artefact?]
Cc1ccc(CCNc2ccccc2C)cn1	none (no result: RORA act, SF-1 act)
O=C(NCc1ccco1)c1cc2ccc(O)cc2oc1=O	ERa coact inh 64, ERb SRC1 inh 72
O=S(=O)(c1ccc2c(c1)OCCO2)N1CCN(c2cccc(Cl)c2)CC1	Pyk2 oligo antag -3.9
O=C(Cc1ccccc1)N1CCN(C(=O)c2cccs2)CC1	none
COC(=O)c1sc2ncn(-n3c(C)ccc3C)c(=O)c2c1C	none (no result: RORA act, SF-1 act)
CCC(CO)Nc1ncnc2c1cnn2-c1ccc(OC)cc1 (configuration not stated)	RORA act 61, SF-1 act 101 (no result: Pyk2 oligo antag)
